# Laboratory results as given in ChEMBL document CHEMBL1145205, “Synthesis and biological evaluation of 1,2,4-triazinylphenylalkylthiazolecarboxylic acid esters as cytokine-inhibiting antedrugs with strong bronchodilating effects in an animal model of asthma” (J Med Chem, 2005).
# How the values were obtained:
# [1] = tested on: PBL; assay: Percent inhibition of interleukin-5 production in human whole blood assay after 10e-6 M treatment; type: functional
# [2] = tested on: PBL; assay: Percent inhibition of interleukin-5 production in human whole blood assay after 10e-7 M treatment; type: functional
# [3] = Percent conversion of compound in human liver fraction after 60 min of administration; type: ADME, tissue-based; settings: read-out: Conversion
# In short: (§1)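 Test compound at 10^-6 M incubated at 37 °C in phosphate buffered saline with human liver S9 (10 µg protein/ml) or human lung S9 (50 µg protein/ml); samples taken at 0, 15 and 60 min; parent compound quantified by LC-MS/MS using MRM transition of parent to daughter ion; percent converted after 60 min.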
# [4] = Percent conversion of compound in human lung S9 fraction after 60 min of administration; type: ADME; settings: read-out: Conversion; in short: as §1
Compound,Inhibition [1] [%],Inhibition [2] [%],metabolised at 1 h [3] [%],metabolised at 1 h [4] [%]
CCCCOC(=O)c1sc(C(C)(C)c2c(Cl)cc(-n3ncc(=O)[nH]c3=O)cc2Cl)nc1-c1ccccc1,88,51,86,18
CCCOC(=O)c1sc(C(C)(C)c2c(Cl)cc(-n3ncc(=O)[nH]c3=O)cc2Cl)nc1-c1ccccc1,96,69,68,23
COC(=O)c1sc(C(C)(C)c2c(Cl)cc(-n3ncc(=O)[nH]c3=O)cc2Cl)nc1-c1ccccc1,93,84,49,47
CCOC(=O)c1sc(C(C)(C)c2c(Cl)cc(-n3ncc(=O)[nH]c3=O)cc2Cl)nc1-c1ccccc1,94,67,29,17
CC(C)(c1nc(-c2ccccc2)c(C(=O)OCCCO)s1)c1c(Cl)cc(-n2ncc(=O)[nH]c2=O)cc1Cl,83,58,76,8
CC(C)(c1nc(-c2ccccc2)c(C(=O)OCC(F)(F)F)s1)c1c(Cl)cc(-n2ncc(=O)[nH]c2=O)cc1Cl,92,75,38,36
CC(C)=CCOC(=O)c1sc(C(C)(C)c2c(Cl)cc(-n3ncc(=O)[nH]c3=O)cc2Cl)nc1-c1ccccc1,73,55,65,6
CC(=O)COC(=O)c1sc(C(C)(C)c2c(Cl)cc(-n3ncc(=O)[nH]c3=O)cc2Cl)nc1-c1ccccc1,85,57,64,19
CC(C)(c1nc(-c2ccccc2)c(C(=O)OCCO)s1)c1c(Cl)cc(-n2ncc(=O)[nH]c2=O)cc1Cl,93,66,1,0
CC(C)OC(=O)c1sc(C(C)(C)c2c(Cl)cc(-n3ncc(=O)[nH]c3=O)cc2Cl)nc1-c1ccccc1,94,85,10,1
C#CCOC(=O)c1sc(C(C)(C)c2c(Cl)cc(-n3ncc(=O)[nH]c3=O)cc2Cl)nc1-c1ccccc1,90,87,55,20
C=CCOC(=O)c1sc(C(C)(C)c2c(Cl)cc(-n3ncc(=O)[nH]c3=O)cc2Cl)nc1-c1ccccc1,96,69,68,23
CC(C)COC(=O)c1sc(C(C)(C)c2c(Cl)cc(-n3ncc(=O)[nH]c3=O)cc2Cl)nc1-c1ccccc1,90,56,80,27
CC(C)(c1nc(-c2ccccc2)c(C(=O)OCC#N)s1)c1c(Cl)cc(-n2ncc(=O)[nH]c2=O)cc1Cl,91,74,61,34
CC(C)(C)OC(=O)c1sc(C(C)(C)c2c(Cl)cc(-n3ncc(=O)[nH]c3=O)cc2Cl)nc1-c1ccccc1,89,79,7,0
CC(C)(c1nc(-c2ccccc2)c(C(=O)O)s1)c1c(Cl)cc(-n2ncc(=O)[nH]c2=O)cc1Cl,0,0,0,0
CC(C)(c1nc(-c2ccccc2)c(C(=O)OCC2CC2)s1)c1c(Cl)cc(-n2ncc(=O)[nH]c2=O)cc1Cl,92,56,87,27
CC(C)(c1nc(-c2ccccc2)c(C(=O)OCCOc2ccccc2)s1)c1c(Cl)cc(-n2ncc(=O)[nH]c2=O)cc1Cl,83,70,73,21
CC(C)(c1nc(-c2ccccc2)c(C(=O)OCCc2ccccc2)s1)c1c(Cl)cc(-n2ncc(=O)[nH]c2=O)cc1Cl,88,62,94,24
CCCCCOC(=O)c1sc(C(C)(C)c2c(Cl)cc(-n3ncc(=O)[nH]c3=O)cc2Cl)nc1-c1ccccc1,91,54,72,32
CC#CCOC(=O)c1sc(C(C)(C)c2c(Cl)cc(-n3ncc(=O)[nH]c3=O)cc2Cl)nc1-c1ccccc1,100,96,1,3
